Laboratory results from ChEMBL document CHEMBL4732104, “Discovery of bardoxolone derivatives as novel orally active necroptosis inhibitors” (Eur J Med Chem, 2021).
The source made the active and inactive calls.

Tests used:
Mus musculus [1] = assay: Protection against TNFalpha-induced C57BL/6J mouse model of systemic inflammatory response syndrome assessed as reduction in IL1beta level at 20 mg/kg, ig administered via gavage 2 hrs prior to TNFalpha stimulation and measured after 6 hrs by ELISA; format: functional, organism-based; details: time 8.0 hrs
Procedure, shortened: (§1)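 Female C57BL/6J mice, 6–8 weeks, fasted overnight, n=11 per group. Agent suspended in 0.5% CMC-Na, given by oral gavage 2 h before i.v. mTNF-α (250 µg/kg in PBS). z-VAD-fmk i.p. 200 µg 15 min before and 75 µg 1 h after. Serum IL-1β and IL-6 measured by ELISA at 6 h.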

Rattus norvegicus [2] = assay: Neuroprotective activity in middle cerebral artery occlusion-induced Sprague-Dawley rat model of ischemia-reperfusion injury assessed as reduction in cerebral infarct volume at 100 mg/kg by TTC staining based microscopic analysis relative to control; format: functional; set-up: scale not given: the % may be the effect or the level left
Procedure, shortened: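 Rats: left MCA blocked by monofilament via internal carotid under chloral hydrate (300 mg/kg i.p.), 2 h occlusion, 24 h reperfusion. Groups sham, vehicle, compound 100 mg/kg, nimodipine 1 mg/kg given orally beforehand. Brains cut in 2 mm coronal slices, TTC-stained; unstained area as percent of whole brain area; n = 6.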

[3] = biological target: T1, Heat shock protein HSP90 (Homo sapiens) (UniProt P07900+P08238); assay: Inhibition of HSP90 in TNFalpha/SM-164/Z-VAD-fmk (TSZ)-induced human HT-29 cells assessed as reduction in RIPK1 expression at 10 uM preincubated for 30 mins followed by TSZ stimulation and measured after 2 to 6 hrs by Western blot analysis; format: cell-based; details: time 2-6.5 hrs
Procedure, shortened: (§2)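 HT-29 cells pretreated 30 min with agent (10 μM), then TSZ for the indicated times. Lysed in RIPA with protease and phosphatase inhibitors, BCA quantified. 30 μg protein run on SDS-PAGE and blotted to PVDF. Blocked in 5% BSA, primary antibodies 1:1000 overnight at 4 °C, secondary 1:8000 for 1 h at room temperature.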

HT-29 [4] = assay: Anti-necroptotic activity in human HT-29 cells assessed as inhibition of TNFalpha/cycloheximide/Z-VAD-fmk (TCZ)-induced necroptosis by measuring increase in cell viability measured after 16 hrs by celltiter-glo luminescent cell viability assay; format: functional, cell-based
HT-29 [5] = assay: Anti-necroptotic activity in human HT-29 cells assessed as inhibition of TNFalpha/SM-164/Z-VAD-fmk (TSZ)-induced necroptosis by measuring increase in cell viability at 10 uM measured after 12 hrs in presence of RIPK1/3 inhibitor TAK632 by celltiter-glo luminescent cell viability assay; format: functional, cell-based
Procedure, shortened: (§3)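 HT-29 cells exposed to test agent combined with a second necroptosis inhibitor, then stimulated with TSZ for 12 h to assess synergy. Viability read by CellTiter-Glo luminescence.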

HT-29 [6] = assay: Protection against TNFalpha/SM-164 (TS)-induced apoptosis in human HT-29 cells assessed as increase in cell viability at 0.5 to 10 uM measured after 20 hrs by celltiter-glo luminescent cell viability assay; format: functional, cell-based; details: dose 0.5-10 µM
Procedure, shortened: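 HT-29 cells exposed to agent across concentrations, then TNF-α and Smac mimetic (TS) for 20 h. CellTiter-Glo viability, mean ± S.D. of three independent experiments.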

Mus musculus [7] = assay: Protection against TNFalpha-induced C57BL/6J mouse model of systemic inflammatory response syndrome assessed as survival at 20 mg/kg, ig administered via gavage 2 hrs prior to TNFalpha stimulation and measured after 10 to 60 mins relative to control; format: functional; details: po, time 2-3 hrs
Procedure, shortened: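 Female C57BL/6 J mice, 6–8 weeks, fasted overnight, n=11 per group. Compound suspended in 0.5% CMC-Na, by oral gavage 2 h before mTNF-α 250 µg/kg i.v.; z-VAD-fmk 200 µg i.p. 15 min before and 75 µg 1 h after TNF. Survival and body temperature monitored.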

[8] = biological target: T1, Heat shock protein HSP90 (Homo sapiens); assay: Inhibition of HSP90 in TNFalpha/SM-164/Z-VAD-fmk (TSZ)-induced human HT-29 cells assessed as reduction in MLKL expression at 10 uM preincubated for 30 mins followed by TSZ stimulation and measured after 2 to 6 hrs by Western blot analysis; format: cell-based; details: time 2-6.5 hrs; procedure, shortened: as §2
HT-29 [9] = assay: Anti-necroptotic activity in human HT-29 cells assessed as inhibition of TNFalpha/SM-164/Z-VAD-fmk (TSZ)-induced necroptosis by measuring increase in cell viability at 10 uM measured after 12 hrs in presence of RIPK1 inhibitor Nec-1 by celltiter-glo luminescent cell viability assay; format: functional, cell-based; procedure, shortened: as §3
Mus musculus [10] = assay: Protection against TNFalpha-induced C57BL/6J mouse model of systemic inflammatory response syndrome assessed as reduction in hypothermia at 10 to 20 mg/kg, ig administered via gavage 2 hrs prior to TNFalpha stimulation and measured after 10 to 60 mins by electric thermometric method; format: functional, organism-based; details: dose 10-20 mg/kg, time 2-3 hrs
Procedure, shortened: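 Female C57BL/6J mice, fasted, n=11 per group. Agent at 10 or 20 mg/kg in 0.5% CMC-Na by gavage 2 h before i.v. mTNF-α (250 µg/kg). z-VAD-fmk i.p. 200 µg at −15 min and 75 µg at +1 h. Body temperature tracked, mean ± S.E.M.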

[11] = biological target: T1, Heat shock protein HSP90 (Homo sapiens); assay: Inhibition of HSP90 in TNFalpha/SM-164/Z-VAD-fmk (TSZ)-induced human HT-29 cells assessed as reduction in EGFR expression at 10 uM by Western blot analysis; format: cell-based; details: time 0.5-6 hrs
HT-29 [12] = assay: Anti-necroptotic activity in human HT-29 cells assessed as inhibition of TNFalpha/SM-164/Z-VAD-fmk (TSZ)-induced necroptosis by measuring increase in cell viability at 10 uM measured after 12 hrs in presence of MLKL inhibitor NSA by celltiter-glo luminescent cell viability assay; format: functional, cell-based; procedure, shortened: as §3
[13] = biological target: T1, Heat shock protein HSP90 (Homo sapiens); assay: Inhibition of HSP90 in TNFalpha/SM-164/Z-VAD-fmk (TSZ)-induced human HT-29 cells assessed as increase in HSP70 expression at 10 uM by Western blot analysis; format: cell-based; details: time 0.5-6 hrs
Mus musculus [14] = assay: Protection against TNFalpha-induced C57BL/6J mouse model of systemic inflammatory response syndrome assessed as reduction in IL6 level at 20 mg/kg, ig administered via gavage 2 hrs prior to TNFalpha stimulation and measured after 6 hrs by ELISA; format: functional, organism-based; details: time 8.0 hrs; procedure, shortened: as §1
Rattus norvegicus [15] = assay: Neuroprotective activity in middle cerebral artery occlusion-induced Sprague-Dawley rat model of ischemia-reperfusion injury assessed as reversal of pathological change at 100 mg/kg by H and E staining based analysis; format: functional, organism-based
Procedure, shortened: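 Rats underwent 2 h MCA filament occlusion, then 24 h reperfusion, agent at 100 mg/kg. Animals perfused with saline and 4% paraformaldehyde. Brains paraffin-embedded and cut into 5 μm coronal sections. Hippocampus and cortex assessed by HE staining.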

[16] = biological target: T1, Heat shock protein HSP90 (Homo sapiens); assay: Inhibition of HSP90 in TNFalpha/SM-164/Z-VAD-fmk (TSZ)-induced human HT-29 cells assessed as reduction in RIPK1-RIPK3 necrosome formation at 10 uM measured after 6 hrs by Western blot analysis; format: cell-based
Procedure, shortened: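 HT-29 cells given agent (10 μM) or DMSO for 6 h under TSZ. Lysed in NP-40 buffer with PMSF, protease inhibitors, β-glycerophosphate, NaF and Na3VO4. Anti-RIPK1 immunoprecipitation overnight at 4 °C, protein A/G capture overnight. Eluates boiled in SDS buffer and resolved on 10% gels for immunoblot.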

Rattus norvegicus [17] = assay: Neuroprotective activity in middle cerebral artery occlusion-induced Sprague-Dawley rat model of ischemia-reperfusion injury assessed as neurological deficit score at 100 mg/kg (reference value: 3.71 +/- 0.45); format: functional

CC1(C)CC[C@]2(C(=O)n3cnc(-c4cccnc4)c3)CC[C@]3(C)[C@H](C(=O)C=C4[C@@]5(C)C=C(C#N)C(=O)C(C)(C)[C@@H]5CC[C@]43C)[C@@H]2C1
2.72: Activity (Rattus norvegicus [17])
22.8%: Activity (Rattus norvegicus [2])
active: Activity (Mus musculus [1]) | inhibition [3] | inhibition (HT-29 [4]) Dose-dependent effect | inhibition (HT-29 [5]) | Activity (HT-29 [6]) | inhibition [8] | inhibition (HT-29 [9]) | Activity (Mus musculus [10]) | inhibition [11] Dose-dependent effect | inhibition (HT-29 [12]) | inhibition [13] Dose-dependent effect | Activity (Mus musculus [14]) | Activity (Rattus norvegicus [15]) | inhibition [16]
100%: survival at 20 mg/kg (Mus musculus [7])
